The source made the active and inactive calls. The calls are words filed in the database; no cut-off is given here.
Columns and labels:
[1] = target: T1, Poly [ADP-ribose] polymerase 1 (Homo sapiens, UniProt P09874); experiment: Inhibition of PARP-1 (unknown origin) assessed as incorporation of biotinylated poly ADP-ribose onto histone proteins by colorimetric analysis
NCI-H1693 = experiment: In vitro antiproliferative activity against human NCI-H1693 cells assessed as inhibition of cell proliferation after 72 hrs by MTT assay; type: functional, cell-based; details: NCI-H1693, 72 h
NCI-H1792 = experiment: In vitro antiproliferative activity against human NCI-H1792 cells assessed as inhibition of cell proliferation after 72 hrs by MTT assay; type: functional, cell-based; details: NCI-H1792, 72 h
NCI-H1703 [2] = experiment: Increase in intracellular reactive oxygen/nitrogen species in human NCI-H1703 cells at 10 uM after 60 mins by DCF-DA dye based luminescence spectrometer analysis; type: functional, cell-based
Summary of the method: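 Cells in six-well plates (6 × 10^5/well) loaded with 5 μM DCF-DA in HBSS, 30 min at 37 °C, 5% CO2, then rinsed. Fresh HBSS with compound (10 μM) or DMSO control added. After 60 min cells scraped into HBSS; DCF fluorescence read at ex 488 / em 530 nm. At least three experiments, each at least in triplicate.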

NCI-H1703 [3] = experiment: Increase in intracellular nitric oxide release in human NCI-H1703 cells at 10 uM after 30 mins by DAF-FM dye based luminescence spectrometer analysis; type: functional, cell-based
[4] = In vitro antiproliferative activity against human NCI-H1944 cells assessed as inhibition of cell proliferation after 72 hrs by MTT assay; type: functional, cell-based; details: NCI-H1944, 72 h
NCI-H1355 = experiment: In vitro antiproliferative activity against human NCI-H1355 cells assessed as inhibition of cell proliferation after 72 hrs by MTT assay; type: functional, cell-based; details: NCI-H1355, 72 h
[5] = Prodrug activation assessed as GSH reactivity in aqueous phosphate buffer at pH 7.4 by UV-Visible spectrophotometer analysis; type: physicochemical
Summary of the method: (§1)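 UV–vis kinetics at 37 °C in 0.1 M phosphate buffer, pH 7.4, with 50 μM DTPA and 4 mM GSH, with or without 40 nM recombinant GSTP1 or GSTA1. Substrate (typically 10 μM) added after thermal equilibration. Ratios are k with enzyme over k with GSH alone.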

[6] = target: T1, Poly [ADP-ribose] polymerase 1; experiment: Inhibition of PARP-1 (unknown origin) assessed as incorporation of biotinylated poly ADP-ribose onto histone proteins measured without activation by GSH by colorimetric analysis
Summary of the method: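 Colorimetric PARP assay kit measuring biotinylated poly(ADP-ribose) incorporation onto histones, run per the manufacturer's protocol. Absorbance read at 450 nm. Inhibitor tested over 0.01 nM–1 μM, prodrug given without GSH activation. At least three experiments, each at least in triplicate.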

[7] = In vitro antiproliferative activity against human H23 cells assessed as inhibition of cell proliferation after 72 hrs by MTT assay; type: functional, cell-based; details: NCI-H23, 72 h
NCI-H1703 [8] = experiment: In vitro antiproliferative activity against human NCI-H1703 cells assessed as inhibition of cell proliferation after 72 hrs by MTT assay; type: functional, cell-based; details: NCI-H1703, 72 h
[9] = In vitro antiproliferative activity against human NCI-H2023 cells assessed as inhibition of cell proliferation after 72 hrs by MTT assay; type: functional, cell-based; details: NCI-H2023, 72 h
[10] = In vitro antiproliferative activity against human H441 cells assessed as inhibition of cell proliferation after 72 hrs by MTT assay; type: functional, cell-based; details: NCI-H441, 72 h
[11] = In vitro antiproliferative activity against human NCI-H1568 cells assessed as inhibition of cell proliferation after 72 hrs by MTT assay; type: functional, cell-based; details: NCI-H1568, 72 h
NCI-H2030 = experiment: In vitro antiproliferative activity against human NCI-H2030 cells assessed as inhibition of cell proliferation after 72 hrs by MTT assay; type: functional, cell-based; details: NCI-H2030, 72 h
[12] = In vitro antiproliferative activity against human H460 cells assessed as inhibition of cell proliferation after 72 hrs by MTT assay; type: functional, cell-based; details: NCI-H460, 72 h
A549 [13] = experiment: In vitro antiproliferative activity against human A549 cells assessed as inhibition of cell proliferation after 72 hrs by MTT assay; type: functional, cell-based; details: A549, 72 h
NCI-H2122 = experiment: In vitro antiproliferative activity against human NCI-H2122 cells assessed as inhibition of cell proliferation after 72 hrs by MTT assay; type: functional, cell-based; details: NCI-H2122, 72 h
NCI-H322M = experiment: In vitro antiproliferative activity against human NCI-H322M cells assessed as inhibition of cell proliferation after 72 hrs by MTT assay; type: functional, cell-based
A549 [14] = experiment: Retention time of the compound in human A549 cells treated with 2-(2,4-dinitrophenoxy)-1-(4-(2-fluoro-5-((4-oxo-3,4-dihydrophthalazin-1-yl)methyl)benzoyl)piperazin-1-yl)diazene oxide at 10 uM by LC/MS/MS analysis; type: ADME, cell-based; details: a549, 10 µM
Summary of the method: (§2)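 A549 cells plated in flasks overnight at 37 °C, then treated with 10 μM compound for varying times. Lysed by scraping in 10 mM HCl/acetonitrile, 5% sulfosalicylic acid added, centrifuged at 12000g for 15 min, filtered. Analyzed on a C18 column, 0.2 mL/min, H2O/acetonitrile/0.1% formic acid gradient, by Q-TOF LC/MS/MS in positive mode; extracted ion chromatograms at [M+H]+.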

[15] = target: Glutathione S-transferase P (Homo sapiens, UniProt P09211); experiment: Ratio of prodrug activation in presence of GSH and recombinant GSTP1 (unknown origin) to prodrug activation in presence of GSH by UV-Visible spectrophotometry
Summary of the method: as §1, with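 “equilibration. Absorbance followed at 302 nm; first-order rate from an exponential fit.” for “equilibration.”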

[16] = target: T2, Glutathione S-transferase A1 (Homo sapiens, UniProt P08263); experiment: Ratio of prodrug activation in presence of GSH and recombinant GSTA1 (unknown origin) to prodrug activation in presence of GSH by UV-Visible spectrophotometry
T2 sequence (P08263 whole entry): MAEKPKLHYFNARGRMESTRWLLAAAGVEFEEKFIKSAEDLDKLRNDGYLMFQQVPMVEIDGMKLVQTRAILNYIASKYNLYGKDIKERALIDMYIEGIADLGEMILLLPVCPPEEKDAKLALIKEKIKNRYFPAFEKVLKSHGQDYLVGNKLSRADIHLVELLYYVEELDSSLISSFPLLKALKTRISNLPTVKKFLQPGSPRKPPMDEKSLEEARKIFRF
Summary of the method: as §1, with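 “equilibration. Absorbance followed at 302 nm; first-order rate from an exponential fit.” for “equilibration.”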

NCI-H1703 [17] = experiment: Induction of apoptosis in human NCI-H1703 cells assessed as cleaved caspase-7 level at 5 to 25 uM by immunoblot analysis; type: functional, cell-based; details: 5 to […] uM
Mus musculus = experiment: Systemic toxicity in NCr nu/nu athymic mouse xenografted with human A549 cells assessed as body weight at 92 umol/kg, iv administered two times a week for 4 weeks (reference value: 25.0 +/-0.78 gms); type: organism-based; details: in vivo, 672 h
A549 [18] = experiment: Retention time of the compound in human A549 cells at 10 uM by LC/MS/MS analysis; type: ADME, cell-based; details: a549, 10 µM
Summary of the method: as §2

NCI-H1703 [19] = experiment: Induction of DNA strand break damage in human NCI-H1703 cells at 5 uM after 24 hrs by comet assay; type: functional, cell-based
Tumour [20] = experiment: Drug metabolism in tumor of NCr nu/nu athymic mouse xenografted with human A549 cells assessed as metabolite formation at 92 umol/kg, iv administered two times a week for 4 weeks; type: ADME, organism-based, Neoplasm; details: in vivo, 672 h
Summary of the method: (§3)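 A549 cells (RPMI 1640 + 10% FBS, ≤4 passages) harvested at 70–80% confluence, 5 × 10^6 cells in PBS implanted s.c.; at ~3 mm × 3 mm tumors, mice randomized into groups of 12. Tail-vein injection at 92 μmol/kg in 20 μL DMSO, twice weekly for 4 weeks; saline or DMSO controls. Tumors caliper-measured twice weekly, volume = π/2 × L × W². Tumors resected at end, frozen, extracted for metabolite analysis by LC/MS.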

A549 [21] = experiment: Anticancer activity against human A549 cells xenografted in NCr nu/nu athymic mouse assessed as reduction of tumor growth at 92 umol/kg, iv administered two times a week for 4 weeks; type: functional, organism-based
Summary of the method: as §3

Tumour [22] = experiment: Drug uptake in tumor of NCr nu/nu athymic mouse xenografted with human A549 cells at 92 umol/kg, iv administered two times a week for 4 weeks; type: ADME, organism-based, Neoplasm; details: in vivo, 672 h
Summary of the method: as §3

T1 sequence (P09874 whole entry): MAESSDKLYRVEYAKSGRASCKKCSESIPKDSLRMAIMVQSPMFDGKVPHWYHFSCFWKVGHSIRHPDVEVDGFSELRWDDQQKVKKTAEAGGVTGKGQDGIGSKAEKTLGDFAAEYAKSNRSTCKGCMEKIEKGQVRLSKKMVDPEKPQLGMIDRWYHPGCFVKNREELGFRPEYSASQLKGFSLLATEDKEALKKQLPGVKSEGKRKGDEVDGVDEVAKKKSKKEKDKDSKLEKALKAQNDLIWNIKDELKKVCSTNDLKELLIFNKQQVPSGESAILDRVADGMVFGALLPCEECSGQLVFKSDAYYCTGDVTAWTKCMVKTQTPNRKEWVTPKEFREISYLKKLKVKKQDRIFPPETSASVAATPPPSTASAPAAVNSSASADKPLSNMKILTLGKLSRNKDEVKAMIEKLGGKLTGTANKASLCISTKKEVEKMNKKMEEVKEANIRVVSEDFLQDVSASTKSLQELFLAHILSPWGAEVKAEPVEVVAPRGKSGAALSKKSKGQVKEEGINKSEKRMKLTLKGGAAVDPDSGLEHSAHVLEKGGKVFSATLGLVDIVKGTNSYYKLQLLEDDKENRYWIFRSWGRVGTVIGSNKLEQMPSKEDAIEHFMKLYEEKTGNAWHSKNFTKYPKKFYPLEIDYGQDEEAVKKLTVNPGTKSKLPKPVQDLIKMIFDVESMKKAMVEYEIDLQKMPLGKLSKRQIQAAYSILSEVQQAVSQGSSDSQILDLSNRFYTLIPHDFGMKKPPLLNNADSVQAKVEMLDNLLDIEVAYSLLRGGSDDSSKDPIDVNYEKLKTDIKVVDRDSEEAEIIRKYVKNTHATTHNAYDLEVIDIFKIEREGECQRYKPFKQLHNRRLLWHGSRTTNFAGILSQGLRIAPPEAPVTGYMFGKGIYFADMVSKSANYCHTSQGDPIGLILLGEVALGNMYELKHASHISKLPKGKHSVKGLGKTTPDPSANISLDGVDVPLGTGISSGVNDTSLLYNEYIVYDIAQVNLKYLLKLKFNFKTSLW
Sequence of Glutathione S-transferase P (P09211 whole entry): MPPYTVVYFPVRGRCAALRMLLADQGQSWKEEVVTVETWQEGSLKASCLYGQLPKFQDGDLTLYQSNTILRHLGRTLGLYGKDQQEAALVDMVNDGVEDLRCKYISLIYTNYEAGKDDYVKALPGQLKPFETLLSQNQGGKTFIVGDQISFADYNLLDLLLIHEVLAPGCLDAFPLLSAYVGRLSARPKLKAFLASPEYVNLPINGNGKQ

## O=C(c1cccc(Cc2n[nH]c(=O)c3ccccc23)c1)N1CCNCC1
[1]
  IC50: 30.5 nM

## O=C(c1cccc(Cc2n[nH]c(=O)c3ccccc23)c1)N1CCN(/[N+]([O-])=N/Oc2ccc([N+](=O)[O-])cc2[N+](=O)[O-])CC1
NCI-H1693
  IC50: 5.3 µM
NCI-H1792
  IC50: 14 µM
NCI-H1703 [2]
  Activity: Active
NCI-H1703 [3]
  Activity: Active
[4]
  IC50: 14 µM
NCI-H1355
  IC50: 11.4 µM
[5]
  t1/2: 11.2 min
[6]
  IC50: 123 nM
[7]
  IC50: 7.5 µM
NCI-H1703 [8]
  IC50: 6.8 µM
[9]
  IC50: 19.4 µM
[10]
  IC50: 8.1 µM
[11]
  IC50: 6.5 µM
NCI-H2030
  IC50: 13.8 µM
[12]
  IC50: 13.8 µM
A549 [13]
  IC50: 16.8 µM
NCI-H2122
  IC50: 11.2 µM
NCI-H322M
  IC50: 9 µM

## N[C@@H](CCC(=O)N[C@@H](CSc1ccc([N+](=O)[O-])cc1[N+](=O)[O-])C(=O)NCC(=O)O)C(=O)O
A549 [14]
  Retention_time: 13.8 min

## CNc1ccc(C(=O)Oc2cc(O/N=[N+](\[O-])N(C)C)c([N+](=O)[O-])cc2[N+](=O)[O-])cc1
[15]
  Ratio: 5.4
[5]
  t1/2: 2 min
[16]
  Ratio: 3.7

## O=C(c1cc(Cc2n[nH]c(=O)c3ccccc23)ccc1F)N1CCN(/[N+]([O-])=N/Oc2ccc([N+](=O)[O-])cc2[N+](=O)[O-])CC1
NCI-H1693
  IC50: 5.4 µM
NCI-H1792
  IC50: 12.7 µM
NCI-H1703 [2]
  Activity: Active
NCI-H1703 [3]
  Activity: Active
[4]
  IC50: 10.5 µM
[15]
  Ratio: 10.6
[5]
  t1/2: 11.6 min
[6]
  IC50: 58 nM
NCI-H1703 [17]
  Activity: Active
[7]
  IC50: 8.4 µM
NCI-H1703 [8]
  IC50: 4.3 µM
Mus musculus
  Activity: 27.7 g
[9]
  IC50: 15 µM
A549 [18]
  Retention_time: 18.2 min
[16]
  Ratio: 20.4
[10]
  IC50: 4.5 µM
NCI-H1703 [19]
  Activity: Active
[11]
  IC50: 3 µM
NCI-H2030
  IC50: 9.2 µM
[12]
  IC50: 16.4 µM
A549 [13]
  IC50: 13.5 µM
Tumour [20]
  Drug metabolism: metabolite_detected
A549 [21]
  growth inhibition (GI): Active
NCI-H2122
  IC50: 7.5 µM
NCI-H322M
  IC50: 7.9 µM
Tumour [22]
  Drug uptake: Active

## O=C(c1cc(Cc2n[nH]c(=O)c3ccccc23)ccc1F)N1CCNCC1
[1]
  IC50: 6.9 nM
A549 [14]
  Retention_time: 11.9 min

## O=C(c1cc(Cc2n[nH]c(=O)c3ccccc23)ccc1F)N1CCN(C(=O)C2CC2)CC1 [OLAPARIB]
NCI-H1703 [17]
  Activity: inactive
Mus musculus
  Activity: 25.6 g

— ChEMBL document CHEMBL3232734, “Nitric oxide (NO) releasing poly ADP-ribose polymerase 1 (PARP-1) inhibitors targeted to glutathione S-transferase P1-overexpressing cancer cells” (J Med Chem, 2014)
